Measurements published in publication PMC12780024 (Nature Communications, 2025).
One block for each molecule: values may come before it. Square brackets hold non-standard residues; d marks the D form. Ends that are not written are not given here. Hyp = O=C(O)[C@@H]1C[C@@H](O)CN1

Key:
[1] = test system: H2O2 accumulation in rosette leaves; test: DAB staining of H2O2 in leaves; assay type: in vivo, Arabidopsis thaliana; settings: 2 h
How it was run: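 Four-week-old rosette leaves treated 2 h with test peptide (100 µM) or hormone control (1 µM), then immersed in freshly prepared 100 µg/ml DAB in the dark for 8 h. Fixed and bleached in ethanol/acetic acid/glycerol (3:1:1), rinsed with distilled water, and photographed on a white background for H2O2 staining.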

SRK2E = test: Protein mobility shift assay; assay type: cell-based, Arabidopsis thaliana; settings: wild type protoplasts, 1 μM, 30 min, Phos-Tag; diminished by phosphatase
How it was run: (§1)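 Mesophyll protoplasts (6 × 10^4) transfected with 10 µg 35S::kinase-GFP plasmid and kept 18 h at 21 °C in W5 under continuous light. Treated with 1 µM peptide or ABA for up to 30 min, frozen, ground and lysed (Tris pH 7.5 buffer). Cleared lysate run on Phos-Tag SDS-PAGE and blotted with anti-GFP; tubulin as internal control. For dephosphorylation, lysate incubated with λ-phosphatase at 30 °C for 30 min, with or without NaF/NaVO3 inhibitors.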

[2] = cited from earlier work
SRK2D = test: Protein mobility shift assay; assay type: cell-based, Arabidopsis thaliana; settings: wild type protoplasts, 1 μM, 30 min, Phos-Tag; diminished by phosphatase
How it was run: as §1

[3] = test system: stomata (guard cells) of Arabidopsis leaves; test: Stomatal aperture measurement; assay type: cell-based, Arabidopsis thaliana
How it was run: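 Abaxial epidermis peeled from leaves of 3–4-week-old plants. Pore width and length measured by light microscopy and expressed as W/L ratio. n = 15 per time point, at least three independent experiments.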

Arabidopsis leaves = test: Time-resolved stomatal conductance; assay type: in vivo, Arabidopsis thaliana
How it was run: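 Plants grown in short days (10/14 h) at 22 °C. Detached leaves equilibrated in an LI-6800 chamber until gsw was stable, then given 2 µM ABA. Chamber settings: 200 µmol m−2 s−1 light (90% red, 10% blue), 22 °C, 75% RH, 400 ppm CO2, […]. Time-resolved gsw reported as mean ± s.d. of at least three biological replicates.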

[4] = test system: Arabidopsis seedlings (primary root); test: Primary root growth inhibition / LRR-RLK screening; assay type: in vivo, Arabidopsis thaliana; settings: 0.75 µM CLE5p
How it was run: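 Arabidopsis lrr-rlk mutant seedlings were germinated on 1/2MS agar for 3 days. They were then transferred to 1/2MS agar containing 0.75 µM test peptide. Primary root length was measured after 3 days of peptide treatment.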

[5] = biological target: BAM1 extracellular domain; test: Isothermal titration calorimetry; assay type: binding, Arabidopsis thaliana; settings: read-out: dissociation constant (Kd); ITC, MicroCal ITC200, 37 °C, 1 mM CLE5p into 0.1 mM GST-BAM1, 20 mM Tris-HCl pH 7.5, 25 mM NaCl, 5% glycerol; One Set of Sites; ± fitting errors; repeated twice
How it was run: (§2)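 Recombinant GST-fused receptor protein, gel-filtered into titration buffer, titrated at 37 °C with sequential injections of test peptide at 180 s intervals. Cell stirred at 800 rpm, reference power 5 µcal/s. GST alone served as negative control. Data fitted to a one-set-of-sites model to give Kd, stoichiometry N, ΔG, ΔH and -TΔS.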

[6] = biological target: GHR1 extracellular domain; test: Isothermal titration calorimetry; assay type: binding, Arabidopsis thaliana; settings: read-out: dissociation constant (Kd); ITC, MicroCal ITC200, 37 °C, 1 mM CLE5p into 0.1 mM GST-GHR1, 20 mM Tris-HCl pH 7.5, 25 mM NaCl, 5% glycerol; One Set of Sites; ± fitting errors; repeated twice
How it was run: as §2

[7] = biological target: T1, GST-BAM1 (LRR repeats of BARELY ANY MERISTEM 1, N-terminal GST fusion) (Arabidopsis thaliana); test: ITC
T1 sequence (O49545 whole entry, looked up): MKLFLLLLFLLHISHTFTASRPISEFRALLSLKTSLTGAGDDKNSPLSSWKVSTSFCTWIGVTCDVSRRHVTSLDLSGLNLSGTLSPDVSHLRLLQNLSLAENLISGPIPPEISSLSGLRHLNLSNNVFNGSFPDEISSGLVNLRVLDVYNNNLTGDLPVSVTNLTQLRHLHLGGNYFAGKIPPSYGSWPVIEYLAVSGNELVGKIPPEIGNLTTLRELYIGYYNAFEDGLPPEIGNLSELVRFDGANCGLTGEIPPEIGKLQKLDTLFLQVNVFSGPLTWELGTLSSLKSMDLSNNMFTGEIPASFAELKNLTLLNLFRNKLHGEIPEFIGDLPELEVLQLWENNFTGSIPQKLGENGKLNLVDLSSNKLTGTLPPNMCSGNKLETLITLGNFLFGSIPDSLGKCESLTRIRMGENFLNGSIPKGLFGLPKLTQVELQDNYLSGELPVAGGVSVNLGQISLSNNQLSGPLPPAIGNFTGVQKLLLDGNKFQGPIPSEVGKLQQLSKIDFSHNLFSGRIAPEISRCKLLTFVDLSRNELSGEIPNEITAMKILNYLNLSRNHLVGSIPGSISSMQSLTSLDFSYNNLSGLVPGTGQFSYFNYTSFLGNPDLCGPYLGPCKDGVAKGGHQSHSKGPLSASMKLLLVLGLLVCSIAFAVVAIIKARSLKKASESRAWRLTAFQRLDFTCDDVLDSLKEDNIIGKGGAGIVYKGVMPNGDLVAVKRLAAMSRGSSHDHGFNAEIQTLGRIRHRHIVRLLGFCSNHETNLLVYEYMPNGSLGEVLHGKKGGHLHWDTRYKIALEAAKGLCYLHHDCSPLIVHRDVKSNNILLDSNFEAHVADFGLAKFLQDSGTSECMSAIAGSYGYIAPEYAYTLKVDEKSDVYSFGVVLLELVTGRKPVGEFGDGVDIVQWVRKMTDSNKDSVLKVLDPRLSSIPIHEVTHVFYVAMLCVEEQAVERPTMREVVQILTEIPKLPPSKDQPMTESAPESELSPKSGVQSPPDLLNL

[8] = biological target: T2, GST-GHR1 (LRR repeats of GUARD CELL HYDROGEN PEROXIDE-… 1, N-terminal GST fusion) (Arabidopsis thaliana); test: ITC
T2 sequence (C0LGQ9 whole entry, looked up): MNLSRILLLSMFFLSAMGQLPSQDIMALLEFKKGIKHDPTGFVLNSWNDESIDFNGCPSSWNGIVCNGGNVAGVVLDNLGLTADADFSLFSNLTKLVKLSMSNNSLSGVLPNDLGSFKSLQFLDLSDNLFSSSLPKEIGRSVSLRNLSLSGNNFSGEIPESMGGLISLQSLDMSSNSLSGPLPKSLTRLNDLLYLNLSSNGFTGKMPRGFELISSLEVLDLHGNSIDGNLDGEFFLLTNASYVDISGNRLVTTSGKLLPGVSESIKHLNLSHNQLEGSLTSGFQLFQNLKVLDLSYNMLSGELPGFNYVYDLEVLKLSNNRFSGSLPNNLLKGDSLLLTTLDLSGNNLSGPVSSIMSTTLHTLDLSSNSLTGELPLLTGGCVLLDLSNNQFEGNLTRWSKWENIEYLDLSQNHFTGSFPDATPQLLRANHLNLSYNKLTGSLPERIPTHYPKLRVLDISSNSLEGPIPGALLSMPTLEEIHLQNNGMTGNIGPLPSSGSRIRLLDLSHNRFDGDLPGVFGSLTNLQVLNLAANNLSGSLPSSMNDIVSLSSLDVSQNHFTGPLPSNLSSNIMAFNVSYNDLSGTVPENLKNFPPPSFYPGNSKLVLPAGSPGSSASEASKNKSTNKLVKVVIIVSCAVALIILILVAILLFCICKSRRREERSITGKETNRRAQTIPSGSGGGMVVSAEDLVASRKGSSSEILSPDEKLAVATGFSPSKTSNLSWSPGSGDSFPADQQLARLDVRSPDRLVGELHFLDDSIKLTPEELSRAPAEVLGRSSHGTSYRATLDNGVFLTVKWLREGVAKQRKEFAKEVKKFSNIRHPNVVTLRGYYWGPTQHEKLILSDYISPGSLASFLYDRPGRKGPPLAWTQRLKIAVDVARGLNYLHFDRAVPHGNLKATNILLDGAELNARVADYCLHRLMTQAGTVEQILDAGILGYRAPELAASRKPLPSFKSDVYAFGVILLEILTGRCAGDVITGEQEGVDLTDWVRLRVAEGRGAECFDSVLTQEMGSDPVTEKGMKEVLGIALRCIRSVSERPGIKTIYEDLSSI

Molecule: CC1=CC(=O)CC(C)(C)[C@@]1(O)/C=C/C(C)=C\C(=O)O [ABA, abscisic acid]
H2O2 accumulation (DAB staining) ([1]; 1 µM ABA): induced H2O2 accumulation
SRK2E-GFP mobility shift (phosphorylation) (SRK2E): a distinct band shift was detected
stomatal closure [2]: induce rapid stomatal closure
SRK2D-GFP mobility shift (phosphorylation) (SRK2D): a distinct band shift was detected
stomatal closure ([3]; cle5-1 and bam1-3ghr1 leaves, 2 µM ABA, 30 min): failed to induce stomatal closure
stomatal conductance response to ABA (Arabidopsis leaves; 35S::SRK2E(Triple A)/srk2e leaves, 2 µM ABA): insensitive to the ABA treatment
stomatal conductance response to ABA (Arabidopsis leaves; 35S::SRK2E/srk2e leaves, 2 µM ABA, compared to srk2e): decreased rapidly
stomatal conductance response to ABA (Arabidopsis leaves; bam1-3, ghr1, bam1-3ghr1 leaves, 2 µM ABA): insensitive to the ABA-induced reduction of stomatal conductance
stomatal conductance response to ABA (Arabidopsis leaves; cle5-1 leaves, 2 μM ABA): insensitive to ABA treatment
stomatal conductance response to ABA (Arabidopsis leaves; pGC1::CLE5/cle5-1 leaves (stomata-specific CLE5), 2 μM ABA): sufficient to elicit ABA-induced stomatal closure
stomatal conductance response to ABA (Arabidopsis leaves; wild type and pCLE5::CLE5/cle5-1 leaves, 2 μM ABA): began to close their stomata promptly after ABA application

Kd [5]: 2.52 µM
Kd [6]: 7.39 µM
Molecule: CLE5p: mature CLE5 dodecapeptide, hydroxyproline at residues 4 and 7, non-arabinosylated (RVS[Hyp]GG[Hyp]DPQHH)
H2O2 accumulation (DAB staining) ([1]; 100 µM CLE5p, detached leaves): no hydrogen peroxide (H2O2) accumulation
root growth inhibition, in words ([4]; bam1-3, ghr1, bam1-3ghr1 seedlings): Neither single bam1-3 and ghr1 nor double bam1-3ghr1 mutants showed significant growth defects
root growth inhibition, in words ([4]; bam3 and wild type seedlings): sensitive to the CLE5p-induced root growth inhibition
stomatal closure ([3]; rbohDrbohF double mutant leaves): induced stomatal closure

Molecule: CLE25p: root-derived CLE peptide transported from roots to leaves (RKVPNGPDPIHN; ends and bridges not checked; UniProt Q8LFL4 58-69, looked up)
drought stress response ([2]; root-derived, transported from roots to leaves): promotes drought stress resistance by stimulating ABA biosynthesis

Kd [7]: 2.52 µM
Kd [8]: 7.39 µM
B1: CLE5 dodecapeptide (CLE5p) (peptide)
peptide: RVS[Hyp]GG[Hyp]DPQHH
